Measured values collected from several papers.
Target: Serine/threonine-protein kinase 32B (STK32B, Homo sapiens, UniProt Q9NY57)

| SMILES | assay | conditions | measurement | result |
| --- | --- | --- | --- | --- |
| CN1CC(Oc2cnc(C#N)cc2-c2ccn3nc(NC(=O)C4CC4)cc3c2)C1 | enzyme activity, inhibitor | 1 µM | inhibition | -2% |
| COc1ccc2c(c1)O[C@@H](c1ccc(OC)c(OC)c1)C[C@H]2NC(=O)C1(c2ccc3c(c2)OC(F)(F)O3)CC1 | cell-free assay, competition with immobilised ligand | 1 µM | remaining binding | 100% |
| CC(C)(O)[C@H]1CC[C@H](Nc2ccc3ncc(-c4cccc(C(F)(F)F)c4)n3n2)CC1 | enzyme activity, inhibitor | 1 µM | remaining activity | 96.8% |
| O=C(Nc1cnn(-c2csc(C(=O)NC3COC3)c2)c1)Nc1ccccc1Cl | enzyme activity, inhibitor | 5 µM | remaining activity | 122% |
| Cc1ccc(C(=O)Nc2ccc(CN3CCN(C)CC3)c(C(F)(F)F)c2)cc1C#Cc1cnc2cccnn12 | cell-free assay | 23.5 nM | remaining signal | 98% |
| CS(=O)(=O)c1cc(C2(NC(=O)c3cncc4c3cnn4-c3ccc(F)cc3)CC2)ccn1 | cell-free assay, competition with immobilised ligand | 1 µM | remaining binding | 100% |
| COc1cc(Cl)c(C(=O)N[C@@H](CN[C@H]2CC[C@@H](N)CC2)Cc2ccc(C#N)cc2)cc1-c1ccc(CN[C@H](C)c2ccc(C)cc2)o1 | enzyme activity, inhibitor | 1 µM | remaining activity | 102% |
| Cc1sc(C(=O)NC2COC2)cc1-n1cc(NC(=O)Nc2c(F)cccc2Cl)cn1 | enzyme activity, inhibitor | 10 µM | remaining activity | 89.8% |
| Nc1ncnc2occ(-c3ccc(NC(=O)Nc4cc(C(F)(F)F)ccc4F)cc3)c12 | cell-free assay | 20 µM | remaining signal | 0.9% |
